Measured values from different studies.
pIC50: −log10 of the molar value.
Cell line: SW-620
Read-out: cell growth or viability

| SMILES | assay | conditions | quantity | value |
| --- | --- | --- | --- | --- |
| COc1ccc(C(=O)/C=C/c2cccc(Cl)c2Cl)cc1S(N)(=O)=O | SRB | 48 h | GI50 | 1600 nM |
| COc1cccc2c1C(=O)c1c(O)c3c(c(O)c1C2=O)C[C@@](O)(C(=O)CO)C[C@@H]3O[C@H]1C[C@H](N)[C@H](O)[C@H](C)O1 | MTT | 48 h | IC50 | 2.57 µg/mL |
| CC[C@H](C)C(=O)O[C@H]1C[C@@H](C)C=C2C=C[C@H](C)[C@H](CC[C@@H]3C[C@@H](O)CC(=O)O3)[C@H]21 | SRB | 72 h | IC50 | 0.03 µg/mL |
| CC(=O)Nc1cccc(-n2c(=O)n(C3CC3)c(=O)c3c(Nc4ccc(I)cc4F)n(C)c(=O)c(C)c32)c1 | resazurin | 50 nM, 72 h | viability | 25.7% |
| O=C(/C=C/c1ccc2c(=O)n(Cc3ccccc3F)cnc2c1)NO | SRB | 48 h | pIC50 | 5.75 |
| S=C([S][Au-][P+](CCCCCC[P+]([Au-][S]C(=S)n1cccn1)(c1ccccc1)c1ccccc1)(c1ccccc1)c1ccccc1)n1cccn1 | – | – | GI50 | 4490 nM |
| COc1ccc(C(=O)/C=C/c2ccc3ccccc3c2)cc1S(N)(=O)=O | SRB | 48 h | GI50 | 1800 nM |
| O=C(/C=C/c1ccc2c(=O)n(Cc3ccccc3)cnc2c1)NO | SRB | 48 h | pIC50 | 5.95 |
| CC[C@H](C)C(=O)O[C@H]1CCC=C2C=C[C@H](C)[C@H](CC[C@@H]3C[C@@H](O)CC(=O)O3)[C@H]21 | SRB | 72 h | IC50 | 0.48 µg/mL |
| Cc1ccc(Cn2cnc3ccc(/C=C/C(=O)NO)cc3c2=O)cc1 | SRB | 48 h | pIC50 | 5.84 |
| COc1ccc(C(=O)/C=C/c2ccccc2Br)cc1S(N)(=O)=O | SRB | 48 h | GI50 | 1800 nM |
| O=C(/C=C/c1ccc2c(=O)n(Cc3ccc(Cl)cc3)cnc2c1)NO | SRB | 48 h | pIC50 | 6.17 |
| COc1ccc(C(=O)/C=C/c2c(F)cccc2Cl)cc1S(N)(=O)=O | SRB | 48 h | GI50 | 3600 nM |
| O=C(/C=C/c1ccc2ncn(Cc3ccccc3)c(=O)c2c1)NO | SRB | 48 h | pIC50 | 5.82 |
| COc1cc(Nc2nccc(-c3cnn4nc(OC)ccc34)n2)cc(C(F)(F)F)c1 | ATP luminescence | – | pIC50 | 6.80 |
